We go through 6 compounds from ChEMBL document CHEMBL1153331, “Antitumour and antimalarial activity of artemisinin-acridine hybrids” (Bioorg Med Chem Lett, 2009).

pIC50: −log10 of the molar value. The source made the active and inactive calls. The calls are words filed in the database; no cut-off is given here. Where only a bound is given, the exact number is not on record here.

Assay [1] concerns HL-60. The assay can be described thus: Cytotoxicity against human HL60 cells after 72 hrs by MTT assay. In kind it is functional, cell-based. Conditions: HL-60, 72 h. An outline of the steps:
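MTT viability: 2.5 × 10^4 cells/well in triplicate, exposed to 0.01–100 µM compound for 72 h at 37 °C, 5% CO2; MTT 3 h at 37 °C, SDS/DMF lysis 4 h; absorbance 570 nm (reference 590 nm); expressed as % of vehicle-only cells; IC50 from individual inhibition curves; means of three experiments with SD.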
In general terms: Tetrazolium dyes change colour on reduction, which living cells bring about.

Assay [2] is described as follows: Cytotoxicity against human HT29-AK cells after 72 hrs by MTT assay. The format is functional, cell-based.
The next assay relates to MDA-MB-231. Nature of the assay: Cytotoxicity against human MDA-MB-231 cells after 72 hrs by MTT assay. The following applies: MDA-MB-231, 72 h. In kind it is functional, cell-based.
The test system of another assay is MCF7. Nature of the assay: Cytotoxicity against human MCF7 cells after 72 hrs by MTT assay. In kind it is functional, cell-based. Conditions: MCF7, 72 h.
For another assay, the system named is Plasmodium falciparum. Nature of the assay: Antimalarial activity after 48 hrs against chloroquine-sensitive Plasmodium falciparum 3D7 by [3H]hypoxanthine uptake. In kind it is functional, organism-based.
Assay [3] relates to Nucleic Acid. Nature of the assay: Binding affinity to poy A-poly U RNA assessed as change in thermal melting temperature at compound to polynucleotide ratio of 0.3 at pH 7 by […]. In kind it is nucleic-acid assay. An outline of the steps: (§1)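 Thermal melting of ds-polynucleotides at r = [compound]/[polynucleotide] = 0.3, pH 7 Na cacodylate buffer 0.02 M (I = 0.005 M; poly A–poly T at I = 0.05 M); ΔTm reported, error ±0.5 °C.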

Assay [4] relates to Nucleic Acid. Nature of the assay: Binding affinity to poy A-poly T DNA assessed as change in thermal melting temperature at compound to polynucleotide ratio of 0.3 at pH 7 by […]. In kind it is nucleic-acid assay. In a few lines:
as §1

The subject of assay [5] is Calf thymus DNA. The assay can be described thus: Binding affinity to calf thymus DNA by fluorimetric binding titration study. In kind it is nucleic-acid assay. The following applies: Bos taurus.
Assay [6] relates to Nucleic Acid. Nature of the assay: Binding affinity to poy A-poly U RNA by fluorimetric binding titration study. In kind it is nucleic-acid assay.
In assay [7] the test system is Nucleic Acid. Nature of the assay: Binding affinity to poy A-poly U RNA assessed as intercalation into double helix by circular dichroism analysis. The format is nucleic-acid assay. (CD spectra are sensitive to the conformation of chiral molecules.)
The test system of assay [8] is Calf thymus DNA. The assay can be described thus: Binding affinity to calf thymus DNA assessed as intercalation into double helix by circular dichroism analysis. In kind it is nucleic-acid assay. Conditions: Bos taurus. An outline of the steps:
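CD spectra of ct-DNA (1 × 10^-5 mol dm^-3) titrated at various r = [compound]/[ctDNA], change followed at 280 nm; induced acridine CD band at ct-DNA 1 × 10^-4 mol dm^-3; pH 7 Na cacodylate buffer, I = 0.05 M.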

The subject of assay [9] is Calf thymus DNA. The assay can be described thus: Binding affinity to calf thymus DNA assessed as change in thermal melting temperature at compound to polynucleotide ratio of 0.3 at pH 7 by thermal melting analysis. The following applies: Bos taurus.
Assay [10] relates to HL-60. The assay can be described thus: Induction of apoptosis in human HL60 cells assessed as induction of mitochondrial membrane depolarization by tetramethylrhodamine ethyl ester-based flow cytometry. The format is functional, cell-based. An outline of the steps: (§2)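 HL60 cells treated 24 h; 5 × 10^5 cells washed in HBSS, loaded with 50 nM TMRE in HBSS for 10 min at 37 °C; ≥500 cells read by flow cytometry on FL-2 to score depolarised mitochondria; mean ± SD of three independent experiments, Mann-Whitney U vs drug blank.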
A general note: In flow cytometry, cells or beads pass a laser one at a time.

Assay [11] has as its system HL-60. The assay can be described thus: Induction of apoptosis in human HL60 cells assessed as induction of mitochondrial membrane depolarization at 1 uM by tetramethylrhodamine ethyl ester-based flow cytometry. The format is functional, cell-based. In a few lines: as §2
Assay [12] relates to HL-60. The assay can be described thus: Induction of apoptosis in human HL60 cells assessed as induction of mitochondrial membrane depolarization at 10 uM after 24 hrs by tetramethylrhodamine ethyl ester-based flow cytometry. In kind it is functional. An outline of the steps:
as §2

For assay [13], the system named is HL-60. The assay can be described thus: Induction of apoptosis in human HL60 cells assessed as accumulation at sub-G0/G1 phase after 24 hrs by propidium iodide-based flow cytometry. The format is functional, cell-based. An outline of the steps:
(§3)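 HL60 cells treated 24 h; 1 × 10^6 cells washed in HBSS, fixed in ice-cold 70% ethanol at −20 °C for 2 h, stained with PI (40 µg/mL) plus RNase 0.1 mg/mL and 3.8 mM sodium citrate in PBS, 30 min at 37 °C; ≥5000 cells read on FL-2; sub-G0/G1 fraction from DNA content; mean ± SD of three independent experiments, Mann-Whitney U vs drug blank.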

The subject of assay [14] is HL-60. Nature of the assay: Induction of apoptosis in human HL60 cells assessed as accumulation at sub-G0/G1 phase at 10 uM after 24 hrs by propidium iodide-based flow cytometry. In kind it is functional. In a few lines:
as §3

Assay [15] concerns HL-60. Nature of the assay: Induction of apoptosis in human HL60 cells assessed as caspase-3 activation after 24 hrs by Western blot analysis. The format is functional, cell-based. In a few lines: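 HL60 cells treated 24 h with 0.5, 1.0, 5 or 10 µM alongside untreated control; 3 × 10^6 cells washed and sonicated, protein by Bradford; 20 µg per lane denatured 3 min at 95 °C, resolved on 14% SDS–PAGE, transferred to nitrocellulose; read-out pro-caspase-3 (32 kDa) and processed active subunit.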

As a reminder, the pIC50 is −log10 of the IC50, conventionally taken in molar units. Lower therefore signals a high IC50. `COc1ccc2nc3cc(Cl)ccc3c(NCCCCNC(=O)C[C@H]3O[C@@H]4O[C@@]5(C)CC[C@H]6[C@H](C)CC[C@@H]([C@H]3C)[C@@]46OO5)c2c1`: the pIC50 is 5.80 in the assay on HL-60 [1]; 3.61 in assay [2]; 4.36 in the assay with MDA-MB-231; 4.93 in the assay on MCF7; 7.69 in the assay on Plasmodium falciparum.

As to `COc1ccc2nc3cc(Cl)ccc3c(N3CCN(C(=O)C[C@H]4O[C@@H]5O[C@@]6(C)CC[C@H]7[C@H](C)CC[C@@H]([C@H]4C)[C@@]57OO6)CC3)c2c1`, the pIC50 in the assay on HL-60 [1] is 6.25; in assay [2], under 3.12; with MDA-MB-231, 4.67; in the assay on MCF7, 5.45; with Plasmodium falciparum, 6.54.

What is called ΔTm is the shift of the melting midpoint relative to a reference. Consider `COc1ccc2nc3cc(Cl)ccc3c(NCCNC(=O)C[C@H]3O[C@@H]4O[C@@]5(C)CC[C@H]6[C@H](C)CC[C@@H]([C@H]3C)[C@@]46OO5)c2c1`, for which the ΔTm with Nucleic Acid [3] was found to be 2.4 °C; in the assay with Nucleic Acid [4], 0.6 °C; in the assay with Calf thymus DNA [9], 3.1 °C. Also, the Ks in the assay with Calf thymus DNA [5] and with Nucleic Acid [6] was 1 ×10⁶ /M in each case. The result in the assay with Nucleic Acid [7] and in the assay on Calf thymus DNA [8] was inactive. Moreover, the pIC50 was 5.93 in the assay with HL-60 [1]; 3.71 in assay [2]; 4.31 in the assay on MDA-MB-231; 4.86 in the assay on MCF7; 8.22 with Plasmodium falciparum.

Consider `C[C@H]1[C@@H](O)O[C@@H]2O[C@@]3(C)CC[C@H]4[C@H](C)CC[C@@H]1[C@@]24OO3` [ARTENIMOL], for which the pIC50 in [2] was 4.79; in the assay with MDA-MB-231, 4.00; in the assay on MCF7, 4.34; in the assay on Plasmodium falciparum, 8.64.

For the compound `COc1ccc2nc3cc(Cl)ccc3c(NCCCNC(=O)C[C@H]3O[C@@H]4O[C@@]5(C)CC[C@H]6[C@H](C)CC[C@@H]([C@H]3C)[C@@]46OO5)c2c1`, the pIC50 with HL-60 [1] was 5.51; in [2], 5.00; in the assay with MDA-MB-231 it was 4.93; in the assay on MCF7, 4.93; with Plasmodium falciparum, 7.65. In addition, the Activity result in the assay with HL-60 [10] is “Dose-dependent effect”; in the assay on HL-60 [12], 98%; with HL-60 [13], “Dose-dependent effect”; in the assay with HL-60 [14] it was 57%; in the assay with HL-60 [15], “Dose-dependent effect”. Besides, the outcome with HL-60 [11] was Active.

`COc1ccc2nc3cc(Cl)ccc3c(NCCN)c2c1`: the values for the ΔTm in the assay with Nucleic Acid [3], in the assay on Nucleic Acid [4] and in the assay on Calf thymus DNA [9] were 2.2 °C, 2.9 °C and 9.3 °C, respectively. Also, the Ks in the assay with Calf thymus DNA [5] and in the assay on Nucleic Acid [6] was 1 ×10⁶ /M throughout. In addition, the pIC50 in the assay on HL-60 [1] was 4.90; in assay [2] it was 5.18; in the assay with MDA-MB-231 it was 5.09.
